Screening data from PubChem BioAssay.
This is a sample that favours compounds with a hit; in the whole collection about 1.6% have one here.
UBC9 SUMO inh – blocks human SUMOylation mediated by UBC9. HTRF SUMOylation assay, SAE1/SAE2 + UBC9, in vitro. inhibition, % at 35 µM. hit rate 0.36% among 290,000; in the data active = inhibition above about 50%, passing the limit was not always enough
Target sequence (P63279 whole entry, looked up): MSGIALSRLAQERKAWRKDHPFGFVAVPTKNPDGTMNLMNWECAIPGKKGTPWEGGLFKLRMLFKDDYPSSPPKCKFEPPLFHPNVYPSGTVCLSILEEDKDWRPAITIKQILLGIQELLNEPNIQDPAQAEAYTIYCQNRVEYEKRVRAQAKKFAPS
Apaf1 inhib – blocks human Apaf-1 apoptosome activity; O14727; hit rate 0.71% among 330,000; inhibition, % at 20 µM; reconstituted apoptosome caspase-3 activity, DEVD-Rh110 fluorescence; active = inhibition of at least 40% at 20 µM
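Material: reconstituted apoptosome with Apaf-1, cytochrome c, caspase-9, procaspase-3, dATP; medium: pH 7.5 Hepes buffer with CHAPS, BSA, DTT; also added: cytochrome c and DEVD-Rh110 substrate; timing: 30 min plus 50 min, RT; signal: Rh110 fluorescence intensity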
JMJD2C inh – inhibitors of human GASC-1 (JMJD2C) demethylase; Q9H3R0; GST-JMJD2C(1-420) H3K9me3 demethylation, DELFIA europium; inhibition, % at 2.35 µM; hit rate 0.069% among 330,000; AID 2099;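 active = more than half of a compound's replicate wells show inhibition beyond 50%, single wells judged on their own value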;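 note: signal counts dimethyl H3K9 product captured on neutravidin plate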
Target sequence (Q9H3R0 1-420 limits assumed): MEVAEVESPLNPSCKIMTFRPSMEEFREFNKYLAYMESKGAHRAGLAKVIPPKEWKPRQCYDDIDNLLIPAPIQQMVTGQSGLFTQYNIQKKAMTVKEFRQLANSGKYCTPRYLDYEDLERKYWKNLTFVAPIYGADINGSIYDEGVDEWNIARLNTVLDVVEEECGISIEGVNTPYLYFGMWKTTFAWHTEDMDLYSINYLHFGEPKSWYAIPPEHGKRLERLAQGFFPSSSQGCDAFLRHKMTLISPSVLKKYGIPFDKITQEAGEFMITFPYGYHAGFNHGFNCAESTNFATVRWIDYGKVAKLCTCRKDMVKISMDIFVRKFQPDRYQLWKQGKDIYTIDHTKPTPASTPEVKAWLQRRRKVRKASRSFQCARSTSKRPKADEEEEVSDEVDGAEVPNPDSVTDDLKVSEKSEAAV
TDP2 absorb – blocks human TDP2 phosphodiesterase activity | AID 720702 | inhibition, % at 12.8 µM | recombinant TDP2, T5PNP hydrolysis, p-nitrophenol absorbance 415 nm | hit rate 0.34% among 370,000 | O95551;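 active = inhibition above the mean of all tested compounds plus 3 SD, set per campaign, cut at about 25% in these data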
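Assay system: Recombinant human TDP2 | Quantity: 120 nM TDP2 per well | Incubation: 2 h at 37 °C | Signal: Epi absorbance | Evaluation: Percent inhibition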
GSTO1 counter – GSTO1 inhibition, counter-screen for RBBP9 inhibitors. inhibition, % at 5.96 µM. hit rate 1.1% among 300,000. recombinant GSTO1, activity-based probe fluorescence polarization. P78417;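 active = inhibition above the campaign mean inhibition plus 3 SD, cut at about 35% in these data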
PAD4 FP inh – inhibitors of human PAD4; inhibition, % at 6.36 µM; hit rate 0.41% among 330,000; recombinant PAD4, RCA probe fluorescence polarization; Q9UM07;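 active = percent inhibition above a cutoff equal to the mean of all tested compounds plus 3 SD, cut at about 15% in these data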
PAD4 confirm – confirmation of human PAD4 inhibitors | inhibition, % at 6.36 µM | shares compounds with PAD4 FP inh | recombinant PAD4, RCA probe fluorescence polarization | hit rate 28% among 1,200 | AID 488796;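 active = mean inhibition across replicates above the hit cutoff set by the earlier primary screen, cut at about 15% in these data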;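 note: inhibitors block active-site labeling by the probe so polarization falls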
Numbers stand for hits; 0 = inactive; - = not tested or not shown.

SMILES	UBC9 SUMO inh	Apaf1 inhib	JMJD2C inh	TDP2 absorb	GSTO1 counter	PAD4 FP inh	PAD4 confirm
COc1ccccc1OCC(=O)NCC1CCCN(C(=O)c2ccccc2C(C)=O)C1 (stereo not drawn)	0	0	0	0	0	0	-
CCOC(=O)c1c(-c2ccc(OC)cc2)csc1NC(=O)CSc1ccccc1	0	0	0	0	0	20	0
COc1ccc(-c2noc3c2-c2nc(-c4ccc(Br)cc4)sc2CC3)cc1	-	0	0	0	0	102.4	0
COc1ccc(-n2nc(C(=O)NCC(=O)NCC3CCCO3)c3ccccc3c2=O)c(OC)c1 (stereo not drawn)	0	0	0	0	0	0	-
Cc1cc(N2CCN(c3ccc(C(F)(F)F)cc3[N+](=O)[O-])CC2)c2ccccc2n1	0	0	0	0	0	0	-
COc1cccc(-c2nnc3n2N=C(c2ccc(Cl)cc2)CS3)c1	-	-	-	0	-	-	-
Cn1c(/C(C#N)=C/c2ccc(-c3ccc(S(N)(=O)=O)cc3)o2)nc2ccccc21	0	-	0	0	0	27.7	20.8
CC(COc1ccc(C(F)(F)F)cc1)CN1CCC(C(O)(c2ccccc2)c2ccccc2)CC1 (stereo not drawn)	-	-	-	0	-	-	-
Nc1ccc(-c2c3ccc(=O)cc-3oc3cc(O)ccc23)c(C(=O)O)c1	-	0	0	-	-	21.3	0
O=C(Nc1ccc(OC(F)(F)F)cc1)Nc1c(-c2ccccc2)nc2ncccn12	-	-	-	0	-	-	-
COC(=O)c1ccc2c(c1)SC1=C(CCCC1=O)N2	0	0	0	0	0	43	40
CN(CCOC(=O)c1cc2ccccc2o1)C1CN(Cc2cn(Cc3ccccc3F)nn2)S(=O)(=O)C1 (stereo not drawn)	-	-	-	0	-	-	-
CC(=O)NN1C(=O)/C(=C\c2ccccc2)SC1=S	0	0	0	0	0	0	-
CCOC(=O)c1ccc(NC(=O)CSC2=NC(=O)C(CC)C(=O)N2)cc1 (stereo not drawn)	0	0	0	0	0	21.0	19.7
Cc1cc(C)c2c(c1)-c1c(ssc1=S)C(C)(C)N2C(=O)CSc1nncn1C	0	0	0	0	0	33.8	31.6
O=[N+]([O-])c1c(Nc2ccc(O)cc2)cc(Cl)c2nonc12	0	0	0	0	0	21.8	0
CCOC(=O)C1CCN(C(=O)c2ccc(C)c(S(=O)(=O)N3CCCC3)c2)CC1	0	0	0	0	0	0	-
COC(=O)[C@]12C[C@H](CC(=O)NCc3cccc(C(F)(F)F)c3)C(=O)N(CCC3=CCCCC3)C1=C[C@H](C1CCCC1)O[C@@H]2C	-	-	-	0	-	-	-
CN(C)S(=O)(=O)c1cccc(NC(=O)CSc2ncnc3ccccc23)c1	0	0	0	0	0	15	0
Cc1c(C(=O)N2CCCCC2)c(S(=O)(=O)N2CCN(c3ccc(Cl)cc3)CC2)c(C)n1C	0	0	0	0	0	68	0
Oc1c(Br)cc(Br)cc1/C=N/c1nccs1	-	0	0	0	-	0	-
CCn1c(CSc2ncn[nH]2)nc2cc(C(=O)O)ccc21	0	0	0	0	0	22.4	15.0
Cc1cc2ncn(-c3ncccc3[N+](=O)[O-])c2cc1C	0	0	0	0	0	86.6	0
Nn1c(SCC(=O)NC2CCCCC2)nnc1-c1cc(-c2ccc(Cl)cc2)n[nH]1	-	-	-	0	-	-	-
COc1ccc(OCCCC(=O)N2CCN(S(=O)(=O)c3cccc(F)c3)CC2)cc1	-	0	0	0	0	33	0
SMILES	UBC9 SUMO inh	Apaf1 inhib	JMJD2C inh	TDP2 absorb	GSTO1 counter	PAD4 FP inh	PAD4 confirm
COc1ccc(C2=CC(c3ccc(OC)c(OC)c3)NC(=S)N2)cc1 (stereo not drawn)	0	0	0	0	0	49.0	55.7
Cc1cc(O)ccc1N/C=C/c1onc(C)c1[N+](=O)[O-]	0	0	0	0	0	37	0
Cc1ccc(CNC(=O)c2ccc(C)c(S(=O)(=O)N3CCCCC3)c2)cc1	-	0	0	0	-	105.0	0
Cn1cccc1/C=C1\SC(=S)N(NC(=O)c2ccccc2Cl)C1=O	0	-	0	0	0	17.6	0
Cc1cccc(NC(=S)Nc2ccc(N3CCOCC3)cc2)c1C	0	0	0	0	0	23.1	0
COC(=O)[C@]12C[C@H](CC(=O)NCCc3ccccc3OC)C(=O)N(Cc3cccc4ccccc34)C1=C[C@H](C(C)(C)C)O[C@@H]2C	-	-	-	0	-	-	-
O=C(OCn1ncc(Br)c(Br)c1=O)c1ccccc1Cl	0	0	0	-	37.1	34.3	31.5
COc1ccc(C)c(NC(=O)[C@@H]2CCCN2S(=O)(=O)c2cccc3cccnc23)c1	-	-	-	0	-	-	-
COc1ccc(S[C@]2(C(=O)N3CCN(c4ncccn4)CC3)CC(=O)N[C@@H]2c2ccc(OC)cc2)cc1	-	-	-	0	-	-	-
Nc1nc2cc(S(=O)(=O)NC3=NCCCCC3)ccc2s1	0	0	0	0	0	28.2	25.3
CCOc1cc(N2CCOCC2)c(OCC)cc1NC(=O)CSc1ncccn1	0	0	0	0	0	0	-
Oc1ccc(C[C@@H]2CNCCN2CCc2cc(C(F)(F)F)cc(C(F)(F)F)c2)cc1	-	0	0	0	0	0	-
O=C(COc1ccc(Cl)cc1Cl)NC(=S)Nc1ccccc1C(=O)O	0	0	0	-	0	0	-
O=C(NCc1ccccn1)Nc1ccccc1C(F)(F)F	0	0	0	0	0	35.1	0
Cn1c(SCC(=O)N/N=C/C=C/c2ccco2)nc2ccccc21	0	0	0	0	0	51.7	0
COCCCn1c(=S)[nH]c2c(sc3ccccc32)c1=O	0	0	0	0	0	18.4	0
COc1cc(SC#N)ccc1N=Cc1c(C)[nH]n(-c2ccc(Cl)cc2)c1=O	0	0	0	0	0	30.3	37.3
Cc1ccc(S(=O)(=O)/N=C2\C=C(NS(=O)(=O)c3ccccc3)C(=O)c3ccccc32)c(C)c1	-	-	-	0	-	-	-
COc1cc(SC#N)ccc1N=Cc1c(C)[nH]n(-c2ccc(C)c(C)c2)c1=O	0	0	0	0	0	0	-
Cc1ccc2c(c1)-c1c(ssc1=S)C(C)(C)N2C(=O)CSc1nncn1C	0	0	0	0	0	17.1	21.9
Cn1ncc2nc[nH]c(=O)c21	0	0	0	0	0	19.4	0
COc1ccc(CCNC(=O)Cn2ncc3c2-c2cc(C)ccc2OC3)cc1	-	-	-	0	-	-	-
COC(=O)CCCC1=CC2=CC(=O)C(C)(OC(=O)c3cccs3)C(=O)C2=CN1C1CC1 (stereo not drawn)	0	0	0	0	0	0	-
O=C(O)CSc1c2ccccc2cc2ccccc12	0	0	0	0	0	23.4	20.5
C=CCN1[C@@H](C)COc2cc(F)ccc2S1(=O)=O	-	-	-	0	-	-	-
C=CCn1c(SCC(=O)N2CCCC2=O)nc2sc(CC)cc2c1=O	-	0	0	0	-	33	0
COc1ccccc1CNC(=O)NCCCN1CCN(c2ccc(F)cc2)CC1	-	-	-	0	-	-	-
Cc1csc(NC(=O)CSc2ncnc3c2cnn3-c2ccccc2Cl)n1	0	0	0	-	0	14.9	0
